# Results reported in ChEMBL document CHEMBL1671644, “Inhibition of human immunodeficiency virus type 1 infection by the candidate microbicide dapivirine, a nonnucleoside reverse transcriptase inhibitor” (Antimicrob Agents Chemother, 2009).
# Legend:
# [1] = Toxicity against human cervical tissue explants after 2 hrs by MTT assay
# Outline: (§1)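 Ectocervical tissue explants, uninfected, exposed to drug for 2 or 24 h at 37°C. Viability by MTT dye reduction per milligram tissue, read right after exposure or after overnight culture following the 2-h exposure, as percent of unexposed controls. Four donors, each condition in triplicate; CC50 by nonlinear regression.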
# [2] = Toxicity against human cervical tissue explants after 24 hrs by MTT assay; outline: as §1
smiles,measurement,setting,value
CCCCCCCCCc1ccc(OCCOCCOCCOCCOCCOCCOCCOCCOCCO)cc1 [NONOXYNOL 9],CC50,[1],0.07%
same,CC50,[2],0.003%
